≈ marks a conversion by molar mass, not a printed value.

One assay concerns CCRF S-180. As to the kind of experiment: Ratio of ILS tested compound/quinocarcin against murine sarcoma S-180 tumor cell line implanted subcutaneously in mice and the compound administered intravenously at a dose of 12.5 mg/kg on days 1-5. The class given is functional, Mus musculus. The following applies: route intravenous.
For the next assay, the system named is HeLa. As to the kind of experiment: In vitro concentration required to inhibit the growth of HeLa S3 cells by 50%. The class given is functional, cell-based. Particulars: Homo sapiens. The procedure, abridged:
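HeLa S3 cells (5 × 10⁴) seeded in Eagle's MEM with 10% FBS and 0.06 mg/mL kanamycin; graded drug concentrations, diluted in growth medium, added 24 h after seeding. Incubated 72 h at 37 °C, humidified 5% CO₂. Monolayers then washed, detached with 0.05% trypsin/0.02% EDTA and counted electronically; IC50 taken as concentration giving 50% growth inhibition.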

A short description of assay [1]: Antitumor activity in vivo in CD2F1 mice measured in terms of percent increase in lifespan calculated at a dose of 6.25 mg/kg intraperitoneally on day one. The format is functional. Particulars: Mus musculus, ip, route intraperitoneal. In short, it runs like this:
(§1)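 P388 lymphocytic leukemia cells (1×10^6) were implanted ip into CD2F1 mice (about 22 g), five mice per group. Drug was given ip from the day after implantation, either once (day 1) or daily on days 1–5. ILS = (T/C − 1) × 100, where T and C are the median survival times of treated and control mice.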

Assay [2] can be described thus: Ratio of the ILS tested compound/quinocarcin was determined for day one in CD2F1 mice. The class given is functional, Mus musculus. In short, it runs like this: (§2)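 CD2F1 mice (5 per group) received 10^6 P388 cells ip. Drug was given ip on day 1 or on days 1–5. ILS was taken as (T/C − 1) × 100 from median survival times, and each compound's ILS was divided by the ILS of quinocarcin.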

Assay [3] in a line: Antitumor activity in vivo in CD2F1 mice measured in terms of percent increase in lifespan calculated at a dose of 6.25 mg/kg intraperitoneally on days 1-5. The format is functional. Particulars: Mus musculus, ip, route intraperitoneal. In short, it runs like this: as §1
Assay [4] is described as follows: Ratio of the ILS tested compound/quinocarcin was determined in CD2F1 mice on days 1-5. The format is functional, Mus musculus. In short, it runs like this: as §2
A short description of assay [5]: Antitumor activity in vivo in CD2F1 mice measured in terms of percent increase in lifespan calculated at a dose of 25 mg/kg intraperitoneally on day one. The format is functional. Particulars: Mus musculus, ip, route intraperitoneal. The procedure, abridged:
as §1

Assay [6] in a line: Antitumor activity in vivo in CD2F1 mice measured in terms of percent increase in lifespan calculated at a dose of 12.5 mg/kg intraperitoneally on day one. The format is functional. Particulars: Mus musculus, ip, route intraperitoneal. In short, it runs like this: as §1
Assay [7] is described as follows: Antitumor activity in vivo in CD2F1 mice measured in terms of percent increase in lifespan calculated at a dose of 3.13 mg/kg intraperitoneally on days 1-5. The format is functional. Particulars: Mus musculus, ip, route intraperitoneal. In short, it runs like this:
as §1

The nature of assay [8]: Antitumor activity in vivo in CD2F1 mice measured in terms of percent increase in lifespan calculated at a dose of 50 mg/kg intraperitoneally on days 1-5. The format is functional. The following applies: Mus musculus, ip, route intraperitoneal. In short, it runs like this: as §1
The nature of assay [9]: Antitumor activity in vivo in CD2F1 mice measured in terms of percent increase in lifespan calculated at a dose of 1.56 mg/kg intraperitoneally on days 1-5. The class given is functional. The following applies: Mus musculus, ip, route intraperitoneal. The procedure, abridged:
as §1

A short description of assay [10]: Antitumor activity in vivo in CD2F1 mice measured in terms of percent increase in lifespan calculated at a dose of 12.5 mg/kg intraperitoneally on days 1-5. The class given is functional. The following applies: Mus musculus, ip, route intraperitoneal. The procedure, abridged: as §1

One may read the IC50 as the point on the concentration scale where inhibition reaches its midpoint. The low end stands for greater potency in that assay, the high end for weaker potency in that assay. A word on the ILS: it is the gain in survival time of treated over control animals, in per cent. `CCSC1=C(OC)C(=O)C2=C(C[C@H]3[C@H]4[C@H](C(=O)O)C[C@@H](C(C#N)N3[C@H]2CO)N4C)C1=O` (stereo not given in full): the T/C in the assay with CCRF S-180 is 0.47. In the assay on HeLa, this compound yielded a 50% inhibitory concentration (IC50) of 2.42 µg/mL (≈ 5.41 µM). The figures for the ILS at 6.25 mg/kg in assay [1] and in [3] were 29% and 51%, respectively. The R is recorded as 0.67 in assay [2] and 0.65 in [4].
`COC1=C(SC(C)C)C(=O)C2=C(C1=O)[C@@H]1COC3[C@@H]4C[C@@H](C(=O)O)[C@H]([C@H](C2)N31)N4C` (stereo not given in full) had an IC50 in the assay with HeLa of 0.79 µg/mL (≈ 1.82 µM). Also, the increase in lifespan (ILS) at 6.25 mg/kg in assay [1] was 31%; in assay [3] it was 81%. Besides, the R in [2] is given as 1.29; in [4], 1.
Consider `CCSC1=C(OC)C(=O)C2=C(C1=O)[C@H](CO)N1C(C#N)[C@@H]3C[C@@H](C(=O)O)[C@H]([C@@H]1C2)N3C` (stereo not given in full), for which the IC50 in the assay on HeLa amounted to 2.88 µg/mL (≈ 6.44 µM). The R in [2] was found to be 0.72; in [4], 0.76. The ILS at 6.25 mg/kg in assay [3] is 59%. In assay [5], the ILS at 25 mg/kg is 31%.
In the case of `CC(C)Sc1c(O)c2c(c(O)c1SC(C)C)[C@H](CO)N1C(C#N)[C@@H]3C[C@@H](C(=O)O)[C@H]([C@@H]1C2)N3C` (stereo not given in full), the 50% inhibitory concentration (IC50) with HeLa was less than 0.03 µg/mL. The results for the R in [2] and in [4] were 1 and 1.09, respectively. In addition, the ILS at 6.25 mg/kg in [3] is 102%. For the same compound, the ILS at 12.5 mg/kg in assay [6] was 51%.
For the compound `CCSc1c(O)c2c(c(O)c1SCC)[C@H](CO)N1C(C#N)[C@@H]3C[C@@H](C(=O)O)[C@H]([C@@H]1C2)N3C` (stereo not given in full), the IC50 in the assay with HeLa is less than 0.03 µg/mL.
In the assay on HeLa, `CCCSC1=C(SCCC)C(=O)C2=C(C[C@H]3[C@H]4[C@H](C(=O)O)C[C@@H](C(C#N)N3[C@H]2CO)N4C)C1=O` (stereo not given in full) displayed an IC50 of 0.05 µg/mL (≈ 0.0989 µM). The figures for the R in [2] and in assay [4] were 1.17 and 0.48, respectively. The increase in lifespan (ILS) at 6.25 mg/kg in assay [3] was 42%. The ILS at 25 mg/kg in [5] was 56%.
Regarding `CN1[C@@H]2[C@H](C(=O)O)C[C@H]1C(C#N)N1[C@@H](CO)C3=C(C[C@@H]21)C(=O)C(SC(C)(C)C)=C(SC(C)(C)C)C3=O` (stereo not given in full), in assay [7], the ILS at 3.13 mg/kg is 46%. This compound also displayed a half-inhibitory concentration (IC50) with HeLa of 0.004 µg/mL (≈ 0.00749 µM). The R in [2] turned out to be 1.26; in [4], 0.5. The increase in lifespan (ILS) at 25 mg/kg in assay [5] was 48%.
In turn, `CN1[C@@H]2[C@H](C(=O)O)C[C@H]1C(C#N)N1[C@@H](CO)c3c(O)c(SCCO)c(SCCO)c(O)c3C[C@@H]21` (stereo not given in full) registered an IC50 with HeLa of 3.24 µg/mL (≈ 6.33 µM). Besides, the ILS at 6.25 mg/kg was 18% in assay [1] and 41% in assay [3]. Moreover, the figures for the R in [2] and in assay [4] were 0.44 and 0.39, respectively.
On to `CN1[C@@H]2[C@H](C(=O)O)C[C@H]1C(C#N)N1[C@@H](CO)c3c(O)ccc(O)c3C[C@@H]21` (stereo not given in full), for which the IC50 with HeLa stood at 6.1 µg/mL (≈ 17 µM). Further, the increase in life span (ILS) at 6.25 mg/kg in [3] is 23%. For the same compound, in assay [6], the increase in life span (ILS) at 12.5 mg/kg is 23%.
Turning to `CN1[C@@H]2[C@H](C(=O)O)C[C@H]1C(C#N)N1[C@@H](CO)C3=C(C[C@@H]21)C(=O)C(SCCO)=C(SCCO)C3=O` (stereo not given in full), the IC50 in the assay with HeLa turned out to be 2.47 µg/mL (≈ 4.85 µM). Also, the R in assay [2] is given as 0.62. In assay [3], the ILS at 6.25 mg/kg is 20%. Also, the ILS at 12.5 mg/kg in [6] was 26%.
Consider `CCCSC1=C(SCCC)C(=O)C2=C(C[C@H]3[C@H]4[C@H](C(=O)O)C[C@@H](C5OC[C@@H]2N53)N4C)C1=O` (stereo not given in full), for which the IC50 with HeLa is 0.03 µg/mL (≈ 0.0627 µM). For the same compound, the R in assay [2] was 1.21; in assay [4] it was 0.98. In assay [3], the ILS at 6.25 mg/kg is 86%. The ILS at 12.5 mg/kg in assay [6] is 58%.
With `CSc1c(O)c2c(c(O)c1SC)[C@@H]1COC3[C@@H]4C[C@@H](C(=O)O)[C@H]([C@H](C2)N31)N4C` (stereo not given in full), in the assay with HeLa, half-maximal inhibition (IC50) was put at 0.13 µg/mL (≈ 0.306 µM). Further, the R in assay [2] is listed as 1.51; in assay [4], 0.57. Moreover, the increase in life span (ILS) at 6.25 mg/kg in assay [3] was 59%. For the same compound, the ILS at 12.5 mg/kg in assay [6] was 65%.
Take `CCOC(=O)CSC1=C(SCC(=O)OCC)C(=O)C2=C(C[C@H]3[C@H]4[C@H](C(=O)O)C[C@@H](C(C#N)N3[C@H]2CO)N4C)C1=O` (stereo not given in full): the ILS at 50 mg/kg in assay [8] was 30%. Moreover, in the assay on HeLa, it took 9.96 µg/mL (≈ 16.8 µM) to reach half-maximal inhibition (IC50).
Turning to `CCSC1=C(SCC)C(=O)C2=C(C[C@H]3[C@H]4[C@H](C(=O)O)C[C@@H](C5OC[C@@H]2N53)N4C)C1=O` (stereo not given in full), the increase in lifespan (ILS) at 3.13 mg/kg in assay [7] is 82%. The concentration for half-maximal inhibition (IC50) in the assay on HeLa was found to be 0.08 µg/mL (≈ 0.178 µM). Besides, the increase in lifespan (ILS) at 6.25 mg/kg in assay [1] was 64%. Also, the R in assay [2] was 1.33; in assay [4] it was 0.93.
Consider `CCSc1c(O)c2c(c(O)c1OC)[C@H](CO)N1C(C#N)[C@@H]3C[C@@H](C(=O)O)[C@H]([C@@H]1C2)N3C` (stereo not given in full), for which half-maximal inhibition in the assay on HeLa (IC50) was put at 1.18 µg/mL (≈ 2.62 µM). Further, the R stood at 0.65 in assay [2] and 0.79 in assay [4]. The increase in lifespan (ILS) at 6.25 mg/kg in assay [3] is 58%. In assay [6], the ILS at 12.5 mg/kg is 28%.
`COC1=C(SC(C)C)C(=O)C2=C(C[C@H]3[C@H]4[C@H](C(=O)O)C[C@@H](C5OC[C@@H]2N53)N4C)C1=O` (stereo not given in full): in the assay with HeLa, 2.37 µg/mL (≈ 5.45 µM) corresponded to half-maximal inhibition (IC50). In assay [1], the ILS at 6.25 mg/kg was 30%. For the same compound, the R in assay [2] came to 1.25; in [4] it was 0.63. Also, in assay [9], the increase in life span (ILS) at 1.56 mg/kg is 51%.
Compound `CCSC1=C(SCC)C(=O)C2=C(C[C@H]3[C@H]4[C@H](C(=O)O)C[C@@H](C(C#N)N3[C@H]2CO)N4C)C1=O` (stereo not given in full) gave an IC50 with HeLa of 0.11 µg/mL (≈ 0.23 µM). In addition, the R in assay [2] is 1.16; in [4] it was 0.42. Further, the increase in life span (ILS) at 6.25 mg/kg in [3] was 51%. For the same compound, in assay [6], the increase in lifespan (ILS) at 12.5 mg/kg was 50%.
`COC1=C(SC(C)C)C(=O)C2=C(C[C@H]3[C@H]4[C@H](C(=O)O)C[C@@H](C(C#N)N3[C@H]2CO)N4C)C1=O` (stereo not given in full) registered an IC50 in the assay with HeLa of 0.56 µg/mL (≈ 1.21 µM). Moreover, the increase in life span (ILS) at 12.5 mg/kg is 17% in assay [6] and 75% in assay [10]. The R in assay [4] turned out to be 1.
With `COC1=C(SC(C)C)C(=O)C2=C(C1=O)[C@H](CO)N1C(C#N)[C@@H]3C[C@@H](C(=O)O)[C@H]([C@@H]1C2)N3C` (stereo not given in full), half-maximal inhibition in the assay with HeLa (IC50) was put at 1.12 µg/mL (≈ 2.43 µM). Further, the R is 0.58 in assay [2] and 0.68 in [4]. Also, the ILS at 12.5 mg/kg was 21% in assay [6] and 51% in [10].

The values above are taken from ChEMBL document CHEMBL1125273, “Synthesis and biological evaluation of quinocarcin derivatives: thioalkyl-substituted quinones and hydroquinones” (J Med Chem, 1991).
